A short description of data set [1]: Inhibition of Mycobacterium tuberculosis leucyl-tRNA synthetase assessed as reduction of [14C]-L-leucine ligation to tRNA incubated for 5 mins by scintillation counting method in presence of ATP. In a few lines: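 His-tag Ni-NTA-purified M. tuberculosis LeuRS (25 nM) expressed in E. coli Rosetta (DE3). Buffer: 100 mM Tris-HCl pH 8.0, 10 mM MgCl2, 2 mM DTT, 90 µM [14C]-L-leucine, 4 mg/ml E. coli tRNA. Inhibitor (DMSO) preincubated 5 min at 37 °C; started with 2 mM ATP (final). TCA-quenched, scintillation-counted; at least triplicates averaged for IC50.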

The subject of data set [2] is Mycobacterium tuberculosis. The data set can be described thus: Antimicrobial activity against Mycobacterium tuberculosis infected in mouse J774 cells assessed as log reduction of bacterial burden at 8 ug/ml after 7 days. The format is functional. An outline of the steps:
(§1)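 J774 cells in RPMI 1640 with L-glutamine/FBS, 2.0*10^5 per well, then switched to 1% FBS. Infected 4 h at MOI 5, washed, drug added for 7 days. At 0 and 7 d, lysed with SDS, DNase-treated and plated on 7H10 agar for CFU. Log reduction is from 0 h to day 7; duplicates, rifampin positive control.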

Data set [3] deals with Mycobacterium tuberculosis. In words: Antimicrobial activity against Mycobacterium tuberculosis infected in mouse J774 cells assessed as log reduction of bacterial burden at 80 ug/ml after 7 days. Format: functional. An outline of the steps:
as §1

The test system of data set [4] is Mycobacterium tuberculosis. The data set can be described thus: Antimicrobial activity against Mycobacterium tuberculosis infected in mouse J774 cells assessed as log reduction of bacterial burden at 0.8 ug/ml after 7 days. Format: functional. An outline of the steps: as §1
Data set [5] is described as follows: Cytotoxicity against mouse J774 cells assessed as cell viability at 8 ug/ml by MTT assay. The format is cell-based. The note with it: read-out: Activity. In a few lines: (§2)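 MTT proliferation assay on uninfected J774 macrophages, run in parallel with the intracellular infection assay at the same three concentrations. Reported as percentage viability.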
(Formazan colour is commonly taken as a measure of viable cells.)

Data set [6] is described as follows: Cytotoxicity against mouse J774 cells assessed as cell viability at 0.8 ug/ml by MTT assay. The format is cell-based. The note with it: read-out: Activity. An outline of the steps:
as §2

Data set [7] in a line: Cytotoxicity against mouse J774 cells assessed as cell viability at 80 ug/ml by MTT assay. The format is cell-based. The note with it: read-out: Activity. An outline of the steps: as §2
Data set [8] concerns Mycobacterium tuberculosis. In words: Antimicrobial activity against Mycobacterium tuberculosis H37Rv assessed as growth inhibition after 5 days by fluorescence analysis. The note with it: 120 h.
Data set [9] addresses Leucine--tRNA ligase, cytoplasmic (Homo sapiens, UniProt Q9P2J5). In words: Inhibition of human leucyl-tRNA synthetase assessed as reduction of [14C]-L-leucine ligation to tRNA incubated for 5 mins by scintillation counting method in presence of ATP.

SMILES strings stand for the structures. ≈ marks a conversion by molar mass, not a printed value. Some results are limits rather than exact numbers.

Sequence of Leucine--tRNA ligase, cytoplasmic (Q9P2J5 whole entry): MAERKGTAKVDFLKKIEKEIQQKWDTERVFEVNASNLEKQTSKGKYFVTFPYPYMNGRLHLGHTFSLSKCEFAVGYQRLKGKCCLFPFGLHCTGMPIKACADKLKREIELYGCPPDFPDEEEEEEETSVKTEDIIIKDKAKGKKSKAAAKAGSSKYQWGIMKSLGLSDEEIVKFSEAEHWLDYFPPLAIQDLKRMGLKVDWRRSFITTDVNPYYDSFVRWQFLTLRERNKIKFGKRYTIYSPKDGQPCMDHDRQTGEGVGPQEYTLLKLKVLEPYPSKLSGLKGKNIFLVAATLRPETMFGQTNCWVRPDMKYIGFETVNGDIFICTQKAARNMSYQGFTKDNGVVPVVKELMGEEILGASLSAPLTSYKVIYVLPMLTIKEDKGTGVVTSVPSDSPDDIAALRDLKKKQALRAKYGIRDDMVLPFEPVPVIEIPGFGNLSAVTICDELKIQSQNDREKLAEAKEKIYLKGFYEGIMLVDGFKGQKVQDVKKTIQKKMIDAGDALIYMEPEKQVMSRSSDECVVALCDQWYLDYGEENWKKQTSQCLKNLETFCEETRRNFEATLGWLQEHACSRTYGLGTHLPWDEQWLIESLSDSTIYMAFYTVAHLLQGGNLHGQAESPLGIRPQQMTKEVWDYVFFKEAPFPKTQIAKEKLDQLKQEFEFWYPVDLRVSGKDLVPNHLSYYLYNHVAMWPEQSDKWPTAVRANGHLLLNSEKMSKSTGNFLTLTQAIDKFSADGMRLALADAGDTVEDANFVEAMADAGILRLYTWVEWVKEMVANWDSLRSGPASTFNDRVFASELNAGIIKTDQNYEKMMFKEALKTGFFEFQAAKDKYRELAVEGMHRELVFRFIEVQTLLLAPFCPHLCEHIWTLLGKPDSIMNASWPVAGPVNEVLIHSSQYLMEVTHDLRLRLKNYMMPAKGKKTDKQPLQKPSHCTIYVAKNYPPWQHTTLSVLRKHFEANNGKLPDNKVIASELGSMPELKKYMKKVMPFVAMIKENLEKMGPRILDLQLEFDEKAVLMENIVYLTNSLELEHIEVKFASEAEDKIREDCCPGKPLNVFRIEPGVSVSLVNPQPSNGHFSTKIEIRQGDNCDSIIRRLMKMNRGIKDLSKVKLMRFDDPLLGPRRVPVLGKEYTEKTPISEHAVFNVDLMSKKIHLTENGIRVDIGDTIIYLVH

Broadly, the IC50 is the point on the concentration scale where inhibition reaches its midpoint. Turning to `COc1cc(/C=N/Nc2nc(-c3ccc(Br)cc3)cs2)cc(OC)c1OC`, the IC50 in data set [1] is more than 20 µM.
`CC(/C=C1\SC(=S)N(CCC(=O)Nc2ccc(C(=O)O)c(O)c2)C1=O)=C\c1ccccc1`: the IC50 in data set [1] was more than 50 µM.
Turning to `COc1cc(/C=N/Nc2nc(-c3cccc([N+](=O)[O-])c3)cs2)cc(Br)c1O`, the IC50 in [1] is more than 20 µM.
For the compound `COc1cc(/C=N/Nc2nc(-c3ccc(Cl)cc3Cl)cs2)ccc1O`, the IC50 in data set [1] is more than 20 µM.
On to `CO[C@H]1/C=C/O[C@@]2(C)Oc3c(C)c(O)c4c(O)c(c(/C=N/N5CCN(C)CC5)c(O)c4c3C2=O)NC(=O)/C(C)=C\C=C\[C@H](C)[C@H](O)[C@@H](C)[C@@H](O)[C@@H](C)[C@H](OC(C)=O)[C@@H]1C` [RIFAMPIN], for which the Activity in data set [2] was 2.39 deltalog10CFU; in data set [3], 2.86 deltalog10CFU; in data set [4], 1.06 deltalog10CFU. For the same compound, in data set [5], the viability at 8 ug/ml amounted to 85%. Moreover, in [6], the viability at 0.8 ug/ml is 95%. Besides, the viability at 80 ug/ml in data set [7] was determined as 73%.
Consider `COc1cc(/C=N/Nc2nccs2)ccc1O`, for which the IC50 in data set [1] is more than 20 µM.
Turning to `CC(/C=C1\SC(=S)N(CCC(=O)Nc2ccc(O)cc2)C1=O)=C\c1ccccc1`, in data set [1], the IC50 is 22.2 µM.
The IC90 is the point of the concentration-response curve where the effect stands at 90%. A word on the MIC: it is the lowest concentration found to suppress growth. Consider `COc1cc(/C=N/Nc2nc(-c3ccc(Cl)cc3)cs2)cc(Br)c1O`, for which, in [8], the IC50 is 200 µM, the IC90 is more than 200 µM and the MIC was more than 200 µM. The half-maximal inhibitory concentration (IC50) in data set [1] worked out at 4.54 µM. Moreover, in data set [9], the IC50 was 27.6 µM.
For `Oc1ccc(/C=N/Nc2nc(-c3ccccc3)c(-c3ccccc3)s2)cc1`, the half-inhibitory concentration (IC50) in data set [1] was more than 20 µM.
Still for that read-out and setting: with `CC(=O)c1sc(N/N=C/c2cc(Br)ccc2O)nc1C` the figure was more than 20 µM; with `Cc1nc(N/N=C/c2ccc(O)cc2)sc1C`, more than 20 µM; with `COc1cc(/C=N/Nc2nc(-c3cccc([N+](=O)[O-])c3)cs2)cc(OC)c1O`, more than 20 µM.
`COc1cc(/C=N\Nc2nc(-c3ccc(Br)cc3)cs2)cc([N+](=O)[O-])c1O`: the Activity in [2] amounted to 1.42 deltalog10CFU; in [3], 1.2 deltalog10CFU; in data set [4], 1.96 deltalog10CFU. In addition, the half-maximal inhibitory concentration (IC50) in [8] is 10 µM; in data set [1], 6 µM; in [9], 116 µM. The IC90 in [8] was 13.5 µM. Moreover, the minimum inhibitory concentration (MIC) in [8] stood at 25 µM (≈ 11.2 µg/mL). Besides, the viability at 8 ug/ml in data set [5] is less than 10%. The viability at 0.8 ug/ml in data set [6] was 100%. Besides, the viability at 80 ug/ml in [7] turned out to be 10%.
`O=[N+]([O-])c1cc(/C=N\Nc2nccs2)ccc1O`: in data set [8], the IC50 was 59.4 µM and the 90% effect concentration (IC90) is more than 100 µM. In addition, the IC50 in data set [1] is 20 µM.
Turning to `COc1cc(/C=N/Nc2nc(-c3ccccc3)c(-c3ccccc3)s2)cc(OC)c1O`, in [1], the half-maximal inhibitory concentration (IC50) is more than 20 µM.
Turning to `COc1cc(/C=N/Nc2nc(-c3ccccc3)cs2)cc(OC)c1O`, the IC50 in data set [1] was more than 20 µM.
With `CCOC(=O)c1sc(N/N=C/c2ccc(O)c(OC)c2)nc1C`, in [8], the half-inhibitory concentration (IC50) was 59 µM, the 90% effect concentration (IC90) was more than 200 µM and the MIC came to 81 µM (≈ 27.2 µg/mL). Moreover, the IC50 in data set [1] is 11.4 µM. Moreover, the half-maximal inhibitory concentration (IC50) in [9] was 116 µM.
As for `COc1cc(/C=N/Nc2nc(-c3cccc([N+](=O)[O-])c3)cs2)ccc1O`, in data set [8], the IC50 is more than 200 µM, the concentration for an effect of 90% (IC90) was more than 200 µM and the minimal inhibitory concentration (MIC) is more than 200 µM. Moreover, in data set [1], the IC50 was determined as 15.9 µM.
For `O=[N+]([O-])c1ccc(-c2csc(N/N=C\c3ccc(O)c([N+](=O)[O-])c3)n2)cc1`, the IC50 in [8] was more than 100 µM; in data set [1] it was 20 µM. The concentration for an effect of 90% (IC90) in [8] was more than 100 µM.
Take `COc1ccc(/C=N/Nc2nc(-c3ccccc3)c(-c3ccccc3)s2)cc1O`: the IC50 in [1] is more than 20 µM.
Turning to `O=[N+]([O-])c1cccc(-c2csc(N/N=C/c3ccccc3O)n2)c1`, in [1], the IC50 was more than 20 µM.
Still for that read-out and setting: with `COc1cc(/C=N/Nc2nccs2)cc(Br)c1O` the figure was more than 20 µM; with `CCOC(=O)Cc1csc(N/N=C/c2cc(Br)c(O)c(Br)c2)n1`, more than 20 µM; with `COc1cc(/C=N/Nc2nc(C)c(C(C)=O)s2)cc(Br)c1O`, more than 20 µM.
For `COc1cc(/C=N\Nc2nc(-c3ccc([N+](=O)[O-])cc3)cs2)cc([N+](=O)[O-])c1O`, in [8], the IC50 stood at 20.6 µM, the IC90 was 28.8 µM and the MIC was determined as 50 µM (≈ 20.8 µg/mL). In addition, the IC50 in [1] came out at 8 µM. Further, the half-maximal inhibitory concentration (IC50) in [9] stood at 45.8 µM.
Take `Oc1ccc(Br)cc1/C=N/Nc1nccs1`: in [1], the half-inhibitory concentration (IC50) was more than 20 µM.
`COc1cc(/C=N/Nc2nccs2)cc(OC)c1O`: in data set [1], the 50% inhibitory concentration (IC50) is more than 20 µM.
Take `COc1cc(/C=N/Nc2nc(C)cs2)cc(Br)c1O`: the 50% inhibitory concentration (IC50) in data set [1] was more than 20 µM.
Same read-out and setting: with `COc1cc(/C=N/Nc2nc(-c3ccccc3)cs2)cc(Br)c1O` the figure was more than 20 µM.
For `O=[N+]([O-])c1ccc(-c2csc(N/N=C/c3cc(Br)cc(Br)c3O)n2)cc1`, in data set [8], the IC50 was found to be 86 µM, the IC90 was more than 200 µM and the minimal inhibitory concentration (MIC) was more than 200 µM. In data set [1], the concentration for half-maximal inhibition (IC50) worked out at 19.3 µM.
Consider `O=C(O)c1ccc(/C=N/Nc2nccs2)cc1`, for which the IC50 in data set [1] was more than 20 µM.
Take `O=[N+]([O-])c1cccc(-c2csc(N/N=C/c3cccc(O)c3)n2)c1`: the IC50 in [1] is more than 20 µM.
As to `O=[N+]([O-])c1ccc(-c2csc(N/N=C/c3cc(Br)c(O)c(Br)c3)n2)cc1`, in [8], the half-maximal inhibitory concentration (IC50) was determined as 130 µM, the IC90 was more than 200 µM and the MIC is more than 200 µM. The IC50 in data set [1] is 2.27 µM. The half-maximal inhibitory concentration (IC50) in [9] was found to be 18.7 µM.

The values are drawn from ChEMBL document CHEMBL3763142, “Discovery of potent anti-tuberculosis agents targeting leucyl-tRNA synthetase” (Bioorg Med Chem, 2016).
